Test results taken from ChEMBL document CHEMBL4715736, “Identification of anticancer agents based on the thieno[2,3-b]pyridine and 1H-pyrazole molecular scaffolds” (2016).

Legend:
Format in all cases: functional
SK-OV-3 = assay: Growth inhibition of human SK-OV-3 cells incubated for 48 hrs by sulforhodamine B assay; settings: for CC50: read-out: LC50 (the source's name)
How it was run: (§1)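 NCI DTP 60-line human tumour panel. Dose-response curves were run only for ligands active in the initial 10 µM screen. GI50 (concentration giving 50% of maximal inhibition of proliferation) and TGI (concentration giving total growth inhibition) were derived from these curves.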

MOLT-4 = assay: Growth inhibition of human MOLT-4 cells assessed as cell growth at 0.01 uM incubated for 48 hrs by sulforhodamine B assay relative to control; settings: read-out: Activity
OVCAR-3 [1] = assay: Growth inhibition of human OVCAR-3 cells incubated for 48 hrs by sulforhodamine B assay; settings: for CC50: read-out: LC50 (the source's name); how it was run: as §1
786-0 = assay: Growth inhibition of human 786-0 cells incubated for 48 hrs by sulforhodamine B assay; settings: for CC50: read-out: LC50 (the source's name)
How it was run: (§2)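 NCI Developmental Therapeutics Program NCI60 panel. Compounds that were active in the 10 µM one-dose screen went on to dose–response testing. Growth at each concentration is expressed relative to untreated control (100%). GI50 (concentration giving 50% of maximal inhibition of proliferation) and TGI (concentration giving total growth inhibition) were derived from the curves.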

UO-31 [2] = assay: Growth inhibition of human UO-31 cells assessed as cell growth at 0.01 uM incubated for 48 hrs by sulforhodamine B assay relative to control; settings: read-out: Activity
HOP-92 = assay: Growth inhibition of human HOP-92 cells incubated for 48 hrs by sulforhodamine B assay
How it was run: (§3)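 NCI60 panel at the NCI Developmental Therapeutics Program. Only compounds active in the 10 µM screen went to dose-response testing. GI50, the concentration giving 50% of maximal inhibition of proliferation, and TGI, the concentration giving total growth inhibition, were derived from the dose-response curves.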

T47D = assay: Growth inhibition of human T47D cells assessed as cell growth at 0.1 uM incubated for 48 hrs by sulforhodamine B assay relative to control; settings: read-out: Activity
U-251 = assay: Growth inhibition of human U-251 cells assessed as cell growth at 100 uM incubated for 48 hrs by sulforhodamine B assay relative to control; settings: read-out: Activity
IGROV-1 [3] = assay: Growth inhibition of human IGROV-1 cells assessed as cell growth at 0.01 uM incubated for 48 hrs by sulforhodamine B assay relative to control; settings: read-out: Activity
UACC-62 = assay: Growth inhibition of human UACC-62 cells assessed as cell growth at 0.01 uM incubated for 48 hrs by sulforhodamine B assay relative to control; settings: read-out: Activity
OVCAR-8 [4] = assay: Growth inhibition of human OVCAR-8 cells assessed as cell growth at 0.01 uM incubated for 48 hrs by sulforhodamine B assay relative to control; settings: read-out: Activity
HT-29 = assay: Growth inhibition of human HT-29 cells assessed as cell growth at 0.1 uM incubated for 48 hrs by sulforhodamine B assay relative to control; settings: read-out: Activity
UO-31 [5] = assay: Growth inhibition of human UO-31 cells assessed as cell growth at 100 uM incubated for 48 hrs by sulforhodamine B assay relative to control; settings: read-out: Activity
OVCAR-8 [6] = assay: Growth inhibition of human OVCAR-8 cells assessed as cell growth at 0.1 uM incubated for 48 hrs by sulforhodamine B assay relative to control; settings: read-out: Activity
MDA-MB-435 = assay: Growth inhibition of human MDA-MB-435 cells incubated for 48 hrs by sulforhodamine B assay; settings: for CC50: read-out: LC50 (the source's name); how it was run: as §3
CAKI-1 = assay: Growth inhibition of human CAKI-1 cells assessed as cell growth at 0.1 uM incubated for 48 hrs by sulforhodamine B assay relative to control; settings: read-out: Activity; how it was run: as §2
NCI-H460 = assay: Growth inhibition of human NCI-H460 cells assessed as cell growth at 0.01 uM incubated for 48 hrs by sulforhodamine B assay relative to control; settings: read-out: Activity
M14 [7] = assay: Growth inhibition of human M14 cells assessed as cell growth at 1 uM incubated for 48 hrs by sulforhodamine B assay relative to control; settings: read-out: Activity
A549 = assay: Growth inhibition of human A549/ATCC cells assessed as cell growth at 0.01 uM incubated for 48 hrs by sulforhodamine B assay relative to control; settings: read-out: Activity; how it was run: as §2
IGROV-1 [8] = assay: Growth inhibition of human IGROV-1 cells assessed as cell growth at 100 uM incubated for 48 hrs by sulforhodamine B assay relative to control; settings: read-out: Activity
SN12C = assay: Growth inhibition of human SN12C cells assessed as cell growth at 0.1 uM incubated for 48 hrs by sulforhodamine B assay relative to control; settings: read-out: Activity
M14 [9] = assay: Growth inhibition of human M14 cells assessed as cell growth at 100 uM incubated for 48 hrs by sulforhodamine B assay relative to control; settings: read-out: Activity
UACC-257 = assay: Growth inhibition of human UACC-257 cells assessed as cell growth at 0.1 uM incubated for 48 hrs by sulforhodamine B assay relative to control; settings: read-out: Activity
TK-10 = assay: Growth inhibition of human TK-10 cells assessed as cell growth at 0.01 uM incubated for 48 hrs by sulforhodamine B assay relative to control; settings: read-out: Activity
OVCAR-3 [10] = assay: Growth inhibition of human OVCAR-3 cells assessed as cell growth at 1 uM incubated for 48 hrs by sulforhodamine B assay relative to control; settings: read-out: Activity
OVCAR-4 = assay: Growth inhibition of human OVCAR-4 cells assessed as cell growth at 0.01 uM incubated for 48 hrs by sulforhodamine B assay relative to control; settings: read-out: Activity
COLO 205 = assay: Growth inhibition of human COLO 205 cells assessed as cell growth at 0.01 uM incubated for 48 hrs by sulforhodamine B assay relative to control; settings: read-out: Activity; how it was run: as §2
OVCAR-5 = assay: Growth inhibition of human OVCAR-5 cells assessed as cell growth at 1 uM incubated for 48 hrs by sulforhodamine B assay relative to control; settings: read-out: Activity
HCT-116 = assay: Growth inhibition of human HCT-116 cells assessed as cell growth at 100 uM incubated for 48 hrs by sulforhodamine B assay relative to control; settings: read-out: Activity
NCI-H23 = assay: Growth inhibition of human NCI-H23 cells assessed as cell growth at 0.1 uM incubated for 48 hrs by sulforhodamine B assay relative to control; settings: read-out: Activity
MDA-MB-468 = assay: Growth inhibition of human MDA-MB-468 cells assessed as cell growth at 0.1 uM incubated for 48 hrs by sulforhodamine B assay relative to control; settings: read-out: Activity
MCF7 = assay: Growth inhibition of human MCF7 cells assessed as cell growth at 0.01 uM incubated for 48 hrs by sulforhodamine B assay relative to control; settings: read-out: Activity
M14 [11] = assay: Growth inhibition of human M14 cells assessed as cell growth at 0.1 uM incubated for 48 hrs by sulforhodamine B assay relative to control; settings: read-out: Activity
LOX IMVI = assay: Growth inhibition of human LOX IMVI cells assessed as cell growth at 0.01 uM incubated for 48 hrs by sulforhodamine B assay relative to control; settings: read-out: Activity
SR = assay: Growth inhibition of human SR cells incubated for 48 hrs by sulforhodamine B assay; how it was run: as §1

## Cc1cccc(NC(=O)c2sc3nc4c(cc3c2N)C(=O)CCC4)c1
SK-OV-3
  GI50: 251 nM
  TGI: > 100000 nM
  CC50: > 100000 nM
MOLT-4
  growth at 0.01 µM: 97%
OVCAR-3 [1]
  GI50: 256 nM
  TGI: 1660 nM
  CC50: ≥ 100000 nM
786-0
  GI50: 404 nM
  TGI: ≥ 100000 nM
  CC50: ≥ 100000 nM
UO-31 [2]
  growth at 0.01 µM: 88%
HOP-92
  GI50: 1000 nM
  LC50 (concentration killing 50% of the starting cells): > 100000 nM
  TGI: ≥ 100000 nM
T47D
  growth at 0.1 µM: 78%
U-251
  growth at 100 µM: -43%
IGROV-1 [3]
  growth at 0.01 µM: 100%
UACC-62
  growth at 0.01 µM: 94%
OVCAR-8 [4]
  growth at 0.01 µM: 100%
HT-29
  growth at 0.1 µM: 70%
UO-31 [5]
  growth at 100 µM: -23%
OVCAR-8 [6]
  growth at 0.1 µM: 98%
MDA-MB-435
  GI50: 29.7 nM
  TGI: 115 nM
  CC50: 681 nM
CAKI-1
  growth at 0.1 µM: 73%
NCI-H460
  growth at 0.01 µM: 104%
M14 [7]
  growth at 1 µM: 11%
A549
  growth at 0.01 µM: 92%
IGROV-1 [8]
  growth at 100 µM: -4%
SN12C
  growth at 0.1 µM: 87%
M14 [9]
  growth at 100 µM: -48%
UACC-257
  growth at 0.1 µM: 58%
TK-10
  growth at 0.01 µM: 91%
OVCAR-3 [10]
  growth at 1 µM: -7%
OVCAR-4
  growth at 0.01 µM: 90%
COLO 205
  growth at 0.01 µM: 92%
OVCAR-5
  growth at 1 µM: 44%
HCT-116
  growth at 100 µM: 10%
NCI-H23
  growth at 0.1 µM: 82%
MDA-MB-468
  growth at 0.1 µM: 45%
MCF7
  growth at 0.01 µM: 86%
M14 [11]
  growth at 0.1 µM: 60%
LOX IMVI
  growth at 0.01 µM: 97%

## CCc1ccccc1NC(=O)c1sc2nc3c(cc2c1N)C(=O)CCC3
SK-OV-3
  GI50: 537 nM
  TGI: 75700 nM
  CC50: > 100000 nM
MOLT-4
  growth at 0.01 µM: 102%
OVCAR-3 [1]
  GI50: 367 nM
  TGI: 15800 nM
  CC50: > 100000 nM
786-0
  GI50: 578 nM
  TGI: ≥ 100000 nM
  CC50: > 100000 nM
UO-31 [2]
  growth at 0.01 µM: 90%
HOP-92
  LC50 (concentration killing 50% of the starting cells): > 100000 nM
  TGI: ≥ 100000 nM
T47D
  growth at 0.1 µM: 102%
U-251
  growth at 100 µM: -15%
IGROV-1 [3]
  growth at 0.01 µM: 108%
OVCAR-8 [4]
  growth at 0.01 µM: 98%
HT-29
  growth at 0.1 µM: 100%
UO-31 [5]
  growth at 100 µM: 18%
OVCAR-8 [6]
  growth at 0.1 µM: 97%
SR
  GI50: 406 nM
  LC50: > 100000 nM
  TGI: > 100000 nM
MDA-MB-435
  GI50: 46.4 nM
  TGI: 225 nM
  CC50: > 100000 nM
CAKI-1
  growth at 0.1 µM: 90%
NCI-H460
  growth at 0.01 µM: 100%
M14 [7]
  growth at 1 µM: 17%
A549
  growth at 0.01 µM: 97%
IGROV-1 [8]
  growth at 100 µM: 7%
SN12C
  growth at 0.1 µM: 88%
M14 [9]
  growth at 100 µM: 7%
UACC-257
  growth at 0.1 µM: 79%
TK-10
  growth at 0.01 µM: 93%
OVCAR-3 [10]
  growth at 1 µM: 12%
OVCAR-4
  growth at 0.01 µM: 89%
COLO 205
  growth at 0.01 µM: 102%
OVCAR-5
  growth at 1 µM: 50%
HCT-116
  growth at 100 µM: 6%
MDA-MB-468
  growth at 0.1 µM: 75%
MCF7
  growth at 0.01 µM: 82%
M14 [11]
  growth at 0.1 µM: 78%
LOX IMVI
  growth at 0.01 µM: 97%
